The source of these data is paper PMC10471475 (Parasites, Hosts and Diseases, 2023).

As usually defined, the ED50 is the dose that gives a 50% effect, or the effect in half of the subjects. Lower therefore signals an effect at a small dose. The term AUC(0-inf) denotes total exposure, with the tail of the curve extrapolated. The low end stands for less exposure, the high end for more exposure. The AUC(0-t) is exposure summed from dosing to a finite time, without extrapolation to infinity. A lower AUC(0-t) goes with less exposure. For orientation: MRT means the average time that molecules of a dose stay in the body. What is called half-life is the time in which the quantity being followed falls by half. Read a low half-life as fast loss. Broadly, the bioavailability is the share of a dose that reaches the circulation, judged against a reference dose that is usually intravenous. High values mean good availability, low ones poor availability. As usually defined, the Cmax is the maximum level reached in the sampled fluid or tissue. Usually Tmax stands for the time from dosing to the highest level.

Data set [1] concerns P. berghei (NK65 strain). The data set can be described thus: Antimalarial activity following repeated oral dosing. Format: in vivo, Plasmodium berghei. As to conditions: for Parasitemia day 1: before treatment (treatment days 2-4); for Parasitemia day 2: start of treatment.
Data set [2] relates to P. falciparum. Particulars: cited from earlier work.
In data set [3] the test system is malaria parasites in mice. As to conditions: ointment, transdermal, cited from earlier work.
Data set [4] concerns P. berghei (NK65 strain). The experiment in a line: Peters' 4-day suppressive test by different administration routes. Format: in vivo, Plasmodium berghei. In short, it runs like this:
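Peters' 4-day test: male ICR mice, iv inoculation of 1×10^5 P. berghei NK65-infected erythrocytes. First dose 2 h post-inoculation, then dosing on days 0–3. Routes and doses: po 0–80 mg/day in olive oil; iv 0–80 mg/day in ethanol/Cremophor EL/saline 10:10:80; sq 0–8 mg/day in the iv vehicle. Vehicle controls; 5 mice/group. Day-4 thin-film parasitemia, expressed as percent reduction; ED50/ED90 by sigmoidal dose-response fit.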

Data set [5] is described as follows: Pharmacokinetic analysis of N-89 in mice after single po or iv administration. Particulars: for plasma concentration: detection limit 5 ng/ml. Format: in vivo, ICR mice. In short, it runs like this: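 Male ICR mice got a single dose of test compound: 75 mg/kg po in olive oil or 30 mg/kg iv in 10% ethanol/10% Cremophor EL/80% saline. Blood sampled 0.25–10 h, one sample per mouse, 5 mice per time. Plasma obtained by centrifugation 10 min, 945 g, 4°C, acetonitrile-extracted, then LC/MS/MS (detection limit 5 ng/ml). Cmax observed; AUC and MRT from the mean time course (n=5).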

In data set [6] the test system is mouse mammary tumor FM3A cells. Particulars: in vitro; cited from earlier work.
Data set [7] relates to P. berghei. Particulars: cited from earlier work.
Where [8] appears, read: 50 mg/kg po thrice daily days 2-4.
The mark [9] stands for this setting: 50 mg/kg po thrice daily for 3 days.
Setting [10] is: 75 mg/kg po 3 times daily days 2-4.
The mark [11] stands for this setting: po, olive oil, 4 days, parasitemia on day 4.
Where [12] appears, read: ICR, mouse, plasma, iv, 30 mg/kg.
Setting [13] is: ICR, mouse, plasma, po, 75 mg/kg.

Structures are written as SMILES. Values joined by “and” are separate entries in the source; they are usually repeats but may differ in a detail not shown here. Identical values can stand only once. Marks after values point to notes of the source that are not given here.

Take `C1CCCCCC2(CCCCC1)OOCCCOO2` [N-89, 1,2,6,7-tetraoxaspiro[7.11]nonadecane]: in data set [1] (50 mg/kg po group), the “Parasitemia day 1” value amounted to 0.10±0.04%. In data set [1] (setting [8]), the “Parasitemia day 3” value stood at 0.11±0.06%, the “Parasitemia day 4” value is listed as 0.01±0.01%, the “Parasitemia day 5” value was 0.002±0.004^c % and the “Parasitemia day 6” value is 0.00^b %. Moreover, in data set [1] (setting [8]), the “parasitemia of the one mouse not yet cured on day 5” value is on record as 0.01% and the “Parasitemia day 2” value is on record as 0.51±0.14%. In data set [1] (setting [9]), the cure effect result was “complete cure effect” and the “day on which parasites were eliminated / all mice cured, no recurrence to day 30” value is 6 days. In addition, in data set [1] (setting [10]), the “Parasitemia day 3” value worked out at 0.26±0.05%, the “Parasitemia day 4” value is reported as 0.01±0.01^a %, the “Parasitemia day 5” value is on record as 0.00^b % and the “Parasitemia day 6” value was determined as 0.00%. In data set [1] (setting [10]), the “parasitemia of the 4 mice not yet cured on day 4” value is “below 0.015%” and the “Parasitemia day 2” value is 0.70±0.19%. Also, the “day on which parasites were eliminated / all mice cured, no recurrence to day 30” value in data set [1] (75 mg/kg po 3 times daily for 3 days) is 5 days and 4 to 5 days. The “Parasitemia day 1” value in data set [1] (75 mg/kg po group) is 0.09±0.07%. Moreover, the “EC50 value of P. falciparum in vitro” value in data set [2] was 6.8 ng/mL. The “day from which parasites disappeared post-treatment” value in data set [3] (60 mg/kg twice daily for 4 days at 0.2% parasitemia) is 7 days. The “recurrence and dermal irritation” value in data set [3] (60 mg/kg twice daily for 4 days) is given as “without parasite recurrence or dermal irritation”. The molecule further showed an ED50 in data set [4] (Plasmodium berghei, 96 h, sq, ethanol:Cremophor EL:saline 1:1:8, 4 days) of 2.5 ± 1.1 mg/kg. Moreover, the ED50 in data set [4] (Plasmodium berghei, iv, 96 h, iv, ethanol:Cremophor EL:saline 1:1:8, 4 days) was 14.5 ± 1.9 mg/kg. Further, the ED90 in data set [4] (iv, ethanol:Cremophor EL:saline 1:1:8, 4 days) is 21.0 ± 0.8 mg/kg. In data set [4] (setting [11]), this molecule registered an ED50 of 20.5 ± 2.0 mg/kg and an ED90 of 43.5 ± 1.5 mg/kg. In addition, the ED90 in data set [4] (sq, ethanol:Cremophor EL:saline 1:1:8, 4 days) worked out at 3.8 ± 1.0 mg/kg. In data set [5] (setting [12]), this molecule registered an area under the curve AUC(0-inf) of 13600 ng·h/mL, an exposure AUC(0-t) of 13600 ng·h/mL, a mean residence time (MRT) of 0.24 h and a Vd of 0.53 L/kg. In data set [5] (setting [12]), the clearance was 36.8 mL/min/kg, the concentration at 0.25 h came out at 18300 ng/mL and the half-life was 90 min. The molecule also came in with a bioavailability in data set [5] (ICR, mouse, plasma, oral, 75 mg/kg) of 7.01%. Further, in data set [5] (setting [13]), the AUC(0-inf) is 2380 ng·h/mL, the AUC(0-t) is 2370 ng·h/mL, the peak level (Cmax) was 1.59 µg/mL and the MRT came to 1.79 h. In data set [5] (setting [13]), the Tmax turned out to be 45 min, the concentration at 8 h stood at 8.1 ng/mL and the half-life was 58.2 min. Besides, in data set [5] (mice, 30 mg/kg iv, at 5 h), the plasma concentration entry is on record as “could not be detected”. Moreover, the plasma concentration result in data set [5] (mice, 75 mg/kg po, at 10 h) is given as “could not be detected”. The Cmax in data set [5] (mice, single dose 75 mg/kg po (Table 1)) worked out at 1590 µg/mL. The “toxicity against P. falciparum relative to FM3A cells (selective toxicity)” value in data set [6] is 350 fold.
`C[C@H]1[C@@H](OCc2ccc(C(=O)O)cc2)O[C@@H]2O[C@@]3(C)CC[C@H]4[C@H](C)CC[C@@H]1[C@@]24OO3` [artelinic acid]: the “effect of topical gel on infected mice” value in data set [7] (gel applied topically twice/day x 3 days post-infection, dose 270 mg/kg) is recorded as “prevented the death”.
`CO[C@H]1O[C@@H]2O[C@@]3(C)CC[C@H]4[C@H](C)CC[C@@H]([C@H]1C)[C@@]24OO3` [artemether]: the “effect of topical formulation on infected mice” value in data set [7] (improved formulation, same experimental conditions, dose 60 mg/kg) was “efficient”.
